Test results: ChEMBL document CHEMBL5724801, “EUbOPEN Chemogenomics Library - Multiplex” (2024)
Values joined by “and” are separate entries in the source; they are usually repeats but may differ in a detail not shown here. Equal values may be shown once.

Experiments:
HEK-293T = assay: Multiplex assay against HEK293T; assay type: toxicity, cell-based; conditions: human
Summary of the method: (§1)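 Hoechst33342, BioTracker Green Microtubule Cytoskeleton Dye, MitoTracker Red and Annexin V Alexa Fluor 680 were added to live cells at seeding, and imaging on a CQ1 microscope at 37°C and 5% CO2 followed compound addition. Gating by CellPathfinder machine learning separated cells into Hoechst high-intensity objects or normal cells, then normal cells into healthy, pyknosed or fragmented nuclei, then pyknosed cells into mitotic or apoptotic. Per cents of healthy-nucleus cells are reported for the tubulin, mitochondrial-mass and membrane-permeability phenotypes.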

Fibroblast = assay: Multiplex assay against human fibroblast; assay type: toxicity, cell-based; summary of the method: as §1
[1] = 24 h, 1 µM, compound concentration 1 uM
[2] = 24 h, 10 µM, compound concentration 10 uM
[3] = 48 h, 1 µM, compound concentration 1 uM
[4] = 48 h, 10 µM, compound concentration 10 uM
[5] = 12 h, 1 µM, compound concentration 1 uM
[6] = 12 h, 10 µM, compound concentration 10 uM

O=C(O)Cc1ccccc1Nc1c(Cl)cccc1Cl [DICLOFENAC]
Population Pyknosed Nuclei (%) (HEK-293T; [1]): 15% and 14%
Population Tubulin-Different-Phenotype (%) (HEK-293T; [1]): 24% and 9%
Total Cell Count (HEK-293T; [1]): 456 and 418
Population Apoptotic (%) (HEK-293T; [2]): 25% and 49%
Population Fragmented Nuclei (%) (HEK-293T; [2]): 10%
Population Healthy Nuclei (%) (HEK-293T; [2]): 77% and 75%
Population Hoechst High Intensity Objects (%) (HEK-293T; [2]): 4% and 9%
Population Membrane Permeable-Phenotype (%) (HEK-293T; [2]): 0%
Population Mitochondria Different-Phenotype (%) (HEK-293T; [2]): 29% and 50%
Population Mitotic Cells (%) (HEK-293T; [2]): 74% and 50%
Population Normal (%) (HEK-293T; [2]): 95% and 90%
Population Pyknosed Nuclei (%) (HEK-293T; [2]): 12% and 14%
Population Tubulin-Different-Phenotype (%) (HEK-293T; [2]): 29% and 26%
Total Cell Count (HEK-293T; [2]): 650 and 462
Population Apoptotic (%) (HEK-293T; [3]): 23% and 33%
Population Fragmented Nuclei (%) (HEK-293T; [3]): 11% and 15%
Population Healthy Nuclei (%) (HEK-293T; [3]): 82% and 79%
Population Hoechst High Intensity Objects (%) (HEK-293T; [3]): 2%
Population Membrane Permeable-Phenotype (%) (HEK-293T; [3]): 1%
Population Mitochondria Different-Phenotype (%) (HEK-293T; [3]): 22% and 16%
Population Mitotic Cells (%) (HEK-293T; [3]): 76% and 66%
Population Normal (%) (HEK-293T; [3]): 97%
Population Pyknosed Nuclei (%) (HEK-293T; [3]): 6% and 4%
Population Tubulin-Different-Phenotype (%) (HEK-293T; [3]): 15% and 10%
Total Cell Count (HEK-293T; [3]): 730 and 697
Population Apoptotic (%) (HEK-293T; [4]): 36%
Population Fragmented Nuclei (%) (HEK-293T; [4]): 12% and 16%
Population Healthy Nuclei (%) (HEK-293T; [4]): 80% and 75%
Population Hoechst High Intensity Objects (%) (HEK-293T; [4]): 3% and 4%
Population Membrane Permeable-Phenotype (%) (HEK-293T; [4]): 1% and 0%
Population Mitochondria Different-Phenotype (%) (HEK-293T; [4]): 17% and 36%
Population Mitotic Cells (%) (HEK-293T; [4]): 63%
Population Normal (%) (HEK-293T; [4]): 96% and 95%
Population Pyknosed Nuclei (%) (HEK-293T; [4]): 7%
Population Tubulin-Different-Phenotype (%) (HEK-293T; [4]): 18% and 17%
Total Cell Count (HEK-293T; [4]): 883 and 649
Population Apoptotic (%) (Fibroblast; [5]): 43% and 33%
Population Fragmented Nuclei (%) (Fibroblast; [5]): 14% and 25%
Population Healthy Nuclei (%) (Fibroblast; [5]): 67% and 49%
Population Hoechst High Intensity Objects (%) (Fibroblast; [5]): 0% and 2%
Population Membrane Permeable-Phenotype (%) (Fibroblast; [5]): 1% and 7%
Population Mitochondria Different-Phenotype (%) (Fibroblast; [5]): 6%
Population Mitotic Cells (%) (Fibroblast; [5]): 56% and 66%
Population Normal (%) (Fibroblast; [5]): 99% and 97%
Population Pyknosed Nuclei (%) (Fibroblast; [5]): 17% and 25%
Population Tubulin-Different-Phenotype (%) (Fibroblast; [5]): 25% and 49%
Population Apoptotic (%) (Fibroblast; [6]): 32% and 38%
Population Fragmented Nuclei (%) (Fibroblast; [6]): 14% and 36%
Population Healthy Nuclei (%) (Fibroblast; [6]): 68% and 46%
Population Hoechst High Intensity Objects (%) (Fibroblast; [6]): 0% and 6%
Population Membrane Permeable-Phenotype (%) (Fibroblast; [6]): 0% and 16%
Population Mitochondria Different-Phenotype (%) (Fibroblast; [6]): 5% and 8%
Population Mitotic Cells (%) (Fibroblast; [6]): 68% and 61%
Population Normal (%) (Fibroblast; [6]): 99% and 93%
Population Pyknosed Nuclei (%) (Fibroblast; [6]): 17%
Population Tubulin-Different-Phenotype (%) (Fibroblast; [6]): 24% and 54%
Population Apoptotic (%) (Fibroblast; [1]): 52% and 35%
Population Fragmented Nuclei (%) (Fibroblast; [1]): 15% and 28%
Population Healthy Nuclei (%) (Fibroblast; [1]): 66% and 49%
Population Hoechst High Intensity Objects (%) (Fibroblast; [1]): 2% and 3%
Population Membrane Permeable-Phenotype (%) (Fibroblast; [1]): 0% and 12%
Population Mitochondria Different-Phenotype (%) (Fibroblast; [1]): 4% and 6%
Population Mitotic Cells (%) (Fibroblast; [1]): 47% and 64%
Population Normal (%) (Fibroblast; [1]): 97% and 96%
Population Pyknosed Nuclei (%) (Fibroblast; [1]): 17% and 21%
Population Tubulin-Different-Phenotype (%) (Fibroblast; [1]): 29% and 50%
Population Apoptotic (%) (Fibroblast; [2]): 30% and 50%
Population Fragmented Nuclei (%) (Fibroblast; [2]): 16% and 31%
Population Healthy Nuclei (%) (Fibroblast; [2]): 68% and 50%
Population Hoechst High Intensity Objects (%) (Fibroblast; [2]): 5% and 2%
Population Membrane Permeable-Phenotype (%) (Fibroblast; [2]): 0% and 8%
Population Mitochondria Different-Phenotype (%) (Fibroblast; [2]): 5% and 10%
Population Mitotic Cells (%) (Fibroblast; [2]): 69% and 50%
Population Normal (%) (Fibroblast; [2]): 94% and 97%
Population Pyknosed Nuclei (%) (Fibroblast; [2]): 15% and 18%
Population Tubulin-Different-Phenotype (%) (Fibroblast; [2]): 19% and 55%
Population Apoptotic (%) (Fibroblast; [3]): 85% and 57%
Population Fragmented Nuclei (%) (Fibroblast; [3]): 21% and 36%
Population Healthy Nuclei (%) (Fibroblast; [3]): 61% and 53%
Population Hoechst High Intensity Objects (%) (Fibroblast; [3]): 3% and 5%
Population Membrane Permeable-Phenotype (%) (Fibroblast; [3]): 4%
Population Mitochondria Different-Phenotype (%) (Fibroblast; [3]): 4%
Population Mitotic Cells (%) (Fibroblast; [3]): 15% and 42%
Population Normal (%) (Fibroblast; [3]): 96% and 94%
Population Pyknosed Nuclei (%) (Fibroblast; [3]): 16% and 10%
Population Tubulin-Different-Phenotype (%) (Fibroblast; [3]): 24% and 44%
Population Apoptotic (%) (Fibroblast; [4]): 73% and 30%
Population Fragmented Nuclei (%) (Fibroblast; [4]): 22% and 35%
Population Healthy Nuclei (%) (Fibroblast; [4]): 65% and 50%
Population Hoechst High Intensity Objects (%) (Fibroblast; [4]): 3%
Population Membrane Permeable-Phenotype (%) (Fibroblast; [4]): 0% and 4%
Population Mitochondria Different-Phenotype (%) (Fibroblast; [4]): 3% and 6%
Population Mitotic Cells (%) (Fibroblast; [4]): 26% and 69%
Population Normal (%) (Fibroblast; [4]): 96%
Population Pyknosed Nuclei (%) (Fibroblast; [4]): 12% and 14%
Population Tubulin-Different-Phenotype (%) (Fibroblast; [4]): 28% and 53%
